Source: ChEMBL document CHEMBL1143930, “S-Euglobals: biomimetic synthesis, antileishmanial, antimalarial, and antimicrobial activities” (Bioorg Med Chem, 2008)
≈ marks a conversion by molar mass, not a printed value. Calls of active or inactive are those of the source. The calls are words filed in the database; no cut-off is given here.

Key:
Plasmodium falciparum [1] = assay: Antimalarial activity against chloroquine-sensitive Plasmodium falciparum D6 by LDH release assay; format: functional, organism-based
Procedure, shortened: (§1)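 Infected red cells (W2 or D6), 2% parasitemia, 2% hematocrit, in RPMI 1640 with 10% human serum and 60 µg/mL amikacin, exposed to serial sample dilutions. Incubated 72 h at 37 C under 90% N2/5% O2/5% CO2. Parasite LDH measured with Malstat reagent (30 min, room temperature), then NBT/PES 1 h in dark, stopped with 5% acetic acid, read at 650 nm. IC50 from dose-response curves.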

Plasmodium falciparum [2] = assay: Antimalarial activity against chloroquine-resistant Plasmodium falciparum W2 by LDH release; format: functional, organism-based; procedure, shortened: as §1
Leishmania donovani = assay: Antileishmanial activity against Leishmania donovani promastigotes after 48 hrs by Alamar blue assay; format: functional, organism-based
Procedure, shortened: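 L. donovani promastigotes were grown in RPMI 1640 with 10% fetal calf serum at 26 C. A 3-day-old culture was diluted to 5 × 10^5 promastigotes/mL, and drug dilutions were made directly in the cell suspension. After 48 h at 26 C, growth was read by Alamar Blue fluorescence (ex 544/em 590 nm). IC50 and IC90 came from percent growth versus concentration curves.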

BT-549 [3] = assay: Cytotoxicity against human BT549 cells by neutral red assay; format: functional, cell-based
Procedure, shortened: (§2)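 Cells were seeded at 25,000 per well and incubated 24 h. Test samples were added at a range of concentrations, followed by a further 48 h incubation. Viable cells were quantified by Neutral Red uptake, and IC50 was read from dose curves of percent growth versus concentration.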

SK-OV-3 [4] = assay: Cytotoxicity against human SK-OV3 cells by neutral red assay; format: functional, cell-based; procedure, shortened: as §2
[5] = Cytotoxicity against pig LLC-PK11 cells by neutral red assay; format: cell-based; details: Sus scrofa; procedure, shortened: as §2
Candida albicans = assay: Antifungal activity against Candida albicans; format: functional, organism-based
Procedure, shortened: (§3)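 Modified NCCLS broth microdilution. Samples in DMSO were serially diluted in 0.9% saline and tested in duplicate. Inocula were matched to the 0.5 McFarland standard by absorbance at 630 nm, then diluted in broth. Growth, solvent and media controls were included. Plates were read at 630 nm before and after incubation, and IC50 was taken from percent growth versus concentration.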

Cryptococcus neoformans = assay: Antifungal activity against Cryptococcus neoformans; format: functional, organism-based; procedure, shortened: as §3
Aspergillus fumigatus = assay: Antifungal activity against Aspergillus fumigatus; format: functional, organism-based; procedure, shortened: as §3
SK-MEL [6] = assay: Cytotoxicity against human SKMEL cells by neutral red assay up to 25 ug/mL; format: functional, cell-based; procedure, shortened: as §2
KB [7] = assay: Cytotoxicity against human KB cells by neutral red assay up to 25 ug/mL; format: functional, cell-based; procedure, shortened: as §2
Vero [8] = assay: Cytotoxicity against african green monkey Vero cells by neutral red assay up to 25 ug/mL; format: cell-based; details: chlorocebus sabaeus; procedure, shortened: as §2
Vero [9] = assay: Cytotoxicity against african green monkey Vero cells by neutral red assay; format: cell-based; details: chlorocebus sabaeus; procedure, shortened: as §2
SK-OV-3 [10] = assay: Cytotoxicity against human SK-OV3 cells by neutral red assay up to 25 ug/mL; format: functional, cell-based; procedure, shortened: as §2
[11] = Cytotoxicity against pig LLC-PK11 cells by neutral red assay up to 25 ug/mL; format: cell-based, Sus scrofa; procedure, shortened: as §2
BT-549 [12] = assay: Cytotoxicity against human BT549 cells by neutral red assay up to 25 ug/mL; format: functional, cell-based; procedure, shortened: as §2
Staphylococcus aureus = assay: Antibacterial activity against methicillin-resistant Staphylococcus aureus; format: functional, organism-based
Procedure, shortened: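 Modified NCCLS broth microdilution. Samples in DMSO serially diluted in 0.9% saline, tested in duplicate. Inoculum set against 0.5 McFarland standard by absorbance at 630 nm, then diluted in broth. Growth, solvent and media controls included. Plates read at 630 nm before and after incubation. IC50 from percent growth vs concentration; MIC = lowest concentration with no detectable growth.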

SK-MEL [13] = assay: Cytotoxicity against human SKMEL cells by neutral red assay; format: functional, cell-based; procedure, shortened: as §2
KB [14] = assay: Cytotoxicity against human KB cells by neutral red assay; format: functional, cell-based; procedure, shortened: as §2

Row | Compound | IC50 (Leishmania donovani) [µg/mL] | IC50 (BT-549 [3]) [µg/mL] | Activity (Candida albicans) | Activity (Cryptococcus neoformans) | Activity (Aspergillus fumigatus) | Activity (SK-MEL [6]) | Activity (KB [7]) | Activity (Vero [8]) | Activity (SK-OV-3 [10]) | Activity [11] | Activity (Leishmania donovani) | further results
1 | C[C@@H]1CC[C@H]2[C@@H](C)C(=O)O[C@@H]3O[C@@]4(C)CC[C@@H]1[C@]32OO4 [ARTEMISININ] |  |  |  |  |  |  |  |  |  |  |  | IC50 (Plasmodium falciparum [1]): 0.014 µg/mL (≈ 0.0496 µM); IC50 (Plasmodium falciparum [2]): 0.0075 µg/mL (≈ 0.0266 µM)
2 | CC(C)CC(=O)c1c(O)c(C=O)c2c(c1O)C[C@H]1CC[C@H]3[C@H](C3(C)C)[C@@]1(C)O2 | 2.4 (≈ 6.21 µM) | > 25 | inactive | inactive | inactive | inactive | inactive | Not Active |  |  |  | IC90 (Leishmania donovani): 8 µg/mL (≈ 20.7 µM); IC50 (SK-OV-3 [4]): > 25 µg/mL; IC50 [5]: > 25 µg/mL
3 | CC(C)CC(=O)c1c(O)c2c(c(C(=O)CC(C)C)c1O)O[C@@]1(CO)[C@@H](C2)C[C@H]2C[C@@H]1C2(C)C | 24 (≈ 52.3 µM) | 25 (≈ 54.5 µM) | inactive | inactive | inactive | inactive | inactive |  | inactive | Not Active |  | IC50 (Vero [9]): > 25 µg/mL
4 | CC(C)CC(=O)c1c(O)c2c(c(C(=O)CC(C)C)c1O)O[C@]1(C)C[C@@H]3[C@H](C[C@@H]1C2)C3(C)C |  |  | inactive | inactive | inactive | inactive | inactive | Not Active | inactive | Not Active | inactive | Activity (BT-549 [12]): inactive
5 | N=C(N)c1ccc(OCCCCCOc2ccc(C(=N)N)cc2)cc1 [PENTAMIDINE] | 1.2 (≈ 3.52 µM) |  |  |  |  |  |  |  |  |  |  | IC90 (Leishmania donovani): 6 µg/mL (≈ 17.6 µM)
6 | CC(C)CC(=O)c1c(O)c2c(c(C(=O)CC(C)C)c1O)O[C@@]1(CC2)[C@H]2CC[C@H](C2)C1(C)C |  |  | inactive | inactive | inactive | inactive | inactive | Not Active | inactive | Not Active | inactive | Activity (BT-549 [12]): inactive
7 | CC(C)CC(=O)c1c(O)c(C=O)c2c(c1O)C[C@H]1C[C@H]3C[C@H](C3(C)C)[C@@]1(CO)O2 | 18 (≈ 44.7 µM) | 23 (≈ 57.1 µM) | inactive | inactive | inactive | inactive | inactive | Not Active | inactive | Not Active |  | IC90 (Leishmania donovani): 39 µg/mL (≈ 96.9 µM); IC50 (Staphylococcus aureus): 2.5 µg/mL (≈ 6.21 µM)
8 | CC1(C)[C@H]2C[C@@H]3Cc4c(O)c(C=O)c(O)c(C=O)c4O[C@]3(CO)[C@@H]1C2 |  | 25 (≈ 72.2 µM) | inactive | inactive | inactive |  |  | Not Active | inactive | Not Active | inactive | IC50 (SK-MEL [13]): 25 µg/mL (≈ 72.2 µM)
9 | CC1(C)[C@H]2C[C@@H]3Cc4c(O)c(C=O)c(O)c(C=O)c4O[C@]3(CCO)[C@@H]1C2 | 22 (≈ 61 µM) |  | inactive | inactive | inactive | inactive | inactive | Not Active | inactive | Not Active |  | Activity (BT-549 [12]): inactive
10 | COc1cccc2c1C(=O)c1c(O)c3c(c(O)c1C2=O)C[C@@](O)(C(=O)CO)C[C@@H]3O[C@H]1C[C@H](N)[C@H](O)[C@H](C)O1 [DOXORUBICIN] |  | 0.6 (≈ 1.1 µM) |  |  |  |  |  |  |  |  |  | IC50 (SK-MEL [13]): 0.6 µg/mL (≈ 1.1 µM); IC50 (KB [14]): 0.9 µg/mL (≈ 1.66 µM); IC50 (SK-OV-3 [4]): 0.75 µg/mL (≈ 1.38 µM); IC50 [5]: 0.5 µg/mL (≈ 0.92 µM)
11 | CC(C)CC(=O)c1c(O)c(C=O)c2c(c1O)C[C@H]1C[C@H]3C[C@H](C3(C)C)[C@@]1(CCO)O2 | 9.5 (≈ 22.8 µM) | 18.5 (≈ 44.4 µM) | inactive | inactive | inactive |  |  |  |  |  |  | IC90 (Leishmania donovani): 33 µg/mL (≈ 79.2 µM); IC50 (SK-MEL [13]): 25 µg/mL (≈ 60 µM); IC50 (KB [14]): 20 µg/mL (≈ 48 µM); IC50 (SK-OV-3 [4]): 25 µg/mL (≈ 60 µM); IC50 (Vero [9]): 20 µg/mL (≈ 48 µM); IC50 [5]: 25 µg/mL (≈ 60 µM); IC50 (Staphylococcus aureus): 1 µg/mL (≈ 2.4 µM); MIC (Staphylococcus aureus): 5 µg/mL (≈ 12 µM)
12 | CC(C)CC(=O)c1c(O)c(C=O)c(O)c2c1O[C@@]1(CO)[C@@H](C2)C[C@H]2C[C@@H]1C2(C)C | 30 (≈ 74.5 µM) | 22.5 (≈ 55.9 µM) | inactive | inactive | inactive | inactive | inactive | Not Active | inactive | Not Active |  | IC50 (Staphylococcus aureus): 10 µg/mL (≈ 24.8 µM)
13 | CC(C)CC(=O)c1c(O)c(C=O)c(O)c2c1O[C@@]1(CCO)[C@@H](C2)C[C@H]2C[C@@H]1C2(C)C | 32 (≈ 76.8 µM) | > 25 | inactive | inactive | inactive | inactive |  |  |  |  |  | IC50 (KB [14]): > 25 µg/mL; IC50 (SK-OV-3 [4]): > 25 µg/mL; IC50 (Vero [9]): > 25 µg/mL; IC50 [5]: > 25 µg/mL; IC50 (Staphylococcus aureus): 5 µg/mL (≈ 12 µM)
14 | CC(C)CC(=O)c1c(O)c2c(c(C(=O)CC(C)C)c1O)O[C@@]1(CCO)[C@@H](C2)C[C@H]2C[C@@H]1C2(C)C |  | > 25 | inactive | inactive | inactive | inactive | inactive | Not Active | inactive | Not Active | inactive | 
15 | CC1(C)[C@H]2[C@@H]1CC[C@@H]1Cc3c(O)c(C=O)c(O)c(C=O)c3O[C@@]12C | 20 (≈ 60.5 µM) | > 25 | inactive | inactive | inactive | inactive |  | Not Active | inactive | Not Active |  | IC90 (Leishmania donovani): 40 µg/mL (≈ 121 µM); IC50 (KB [14]): 20 µg/mL (≈ 60.5 µM)
16 | CC(C)CC(=O)c1c(O)c(C=O)c2c(c1O)C[C@H]1C[C@H]3C[C@H](C3(C)C)[C@@]1(C)O2 [EUGLOBAL G2] | 3.6 (≈ 9.31 µM) |  |  |  |  |  |  |  |  |  |  | 
17 | O=C(O)c1cn(C2CC2)c2cc(N3CCNCC3)c(F)cc2c1=O [CIPROFLOXACIN] |  |  |  |  |  |  |  |  |  |  |  | MIC (Staphylococcus aureus): 0.25 µg/mL (≈ 0.754 µM)
18 | CC(C)CC(=O)c1c(O)c2c(c(C(=O)CC(C)C)c1O)O[C@]1(CC2)CC[C@@H]2C[C@H]1C2(C)C |  |  | inactive | inactive | inactive | inactive | inactive | Not Active | inactive | Not Active | inactive | Activity (BT-549 [12]): inactive
19 | C[C@@H]1[C@H](O)[C@@H](C)/C=C/C=C/C=C/C=C/C=C/C=C/C=C/[C@H](O[C@@H]2O[C@H](C)[C@@H](O)[C@H](N)[C@@H]2O)C[C@@H]2O[C@](O)(C[C@@H](O)C[C@@H](O)[C@H](O)CC[C@@H](O)C[C@@H](O)CC(=O)O[C@H]1C)C[C@H](O)[C@H]2C(=O)O [AMPHOTERICIN B] | 0.19 (≈ 0.206 µM) |  |  |  |  |  |  |  |  |  |  | IC90 (Leishmania donovani): 0.36 µg/mL (≈ 0.39 µM)
20 | CC(C)CC(=O)c1c(O)c2c(c(C(=O)CC(C)C)c1O)O[C@@]1(C)[C@@H](C2)C[C@H]2C[C@@H]1C2(C)C |  |  | inactive | inactive | inactive | inactive | inactive | Not Active | inactive | Not Active | inactive | Activity (BT-549 [12]): inactive
21 | CC(C)CC(=O)c1c(O)c2c(c(C(=O)CC(C)C)c1O)O[C@@]1(C)[C@H](CC[C@H]3[C@@H]1C3(C)C)C2 |  |  | inactive | inactive | inactive | inactive | inactive | Not Active | inactive | Not Active | inactive | Activity (BT-549 [12]): inactive
